This passage reports yeast fitness results from the RNAGym collection of RNA variant scans (doi:10.1126/science.aae0568).

First the molecules themselves.
B1: tRNA (parent)
chain: GUUCCGUUGGCGUAAUGGUAACGCGUCUCCCUCCUAAGGAGAAGACUGCGGGUUCGAGUCCCGUACGGAACG

Variants at the floor of the assay were thinned out.

The variants in this data set derive from B1. As to the kind of experiment: yeast fitness relative to wild type (ratio to wild type); higher = fitter; tRNA-Arg(CCU), competitive growth, 37 C, YPD. In short, it runs like this:
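Genotype frequency changes were the basis for Darwinian fitness relative to wild type. The frequencies came from 100-nucleotide paired-end sequencing of gene amplicons from the start population and each end population of pooled yeast strains with tRNA-Arg(CCU) gene variants at the native locus. Competition ran in YPD at 37°C for 24 hours in six replicates, genotypes needed ≥ 100 starting reads, and estimates < 0.5 were set to 0.5.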
For C31U C61U A70U, the yeast fitness was 0.696.

C33G A40G A42C C66U: the yeast fitness is at most 0.5.

Consider C31U C61A C62U A65U, for which the yeast fitness is at most 0.5.

In the case of C33A A57U C66U A69U, the yeast fitness is at most 0.5.

For the variant U32C A69C, the yeast fitness amounted to 0.943.

On to C33G A42G G52A, for which the yeast fitness was at most 0.5.

C33A G38C G50A U64C: the yeast fitness was at most 0.5.

In the case of U32A G63A, the yeast fitness was determined as 0.748.

For U32A G63C, the yeast fitness was found to be 0.626.

As for U32G C46G, the yeast fitness is 0.757.

For the variant U32A U64A G67A, the yeast fitness is at most 0.5.

As for U32C A37U C49G A70U, the yeast fitness came out at 0.664.

With C31U G63C G67C A69U, the yeast fitness came out at 0.511.

In the case of U32C C33A G51C G68A, the yeast fitness is at most 0.5.

For U32A G58C C66A, the yeast fitness was at most 0.5.

Regarding C31U U35C A40G A65U, the yeast fitness is at most 0.5.

Consider U32C G52A, for which the yeast fitness was 0.76.

In the case of U32C G51A, the yeast fitness was determined as 0.851.

As to U32G G48C G58C, the yeast fitness is at most 0.5.

Take U32C A37C G39C: the yeast fitness was at most 0.5.

For U32A C61G C66G, the yeast fitness is 0.576.

Turning to C31U G68A A69G, the yeast fitness came to 0.702.

Take U32A C33G C60A: the yeast fitness is at most 0.5.

With U32C G38A, the yeast fitness was 0.962.

Turning to C31U G48A C55U G63C, the yeast fitness turned out to be 0.595.

With U32C U35C C49U, the yeast fitness was 0.659.

Turning to U32G A37U U64C, the yeast fitness was at most 0.5.

On to C31U U47A, for which the yeast fitness was found to be 0.817.

For the variant U32A C66A, the yeast fitness was determined as 0.614.

On to U32A C33U, for which the yeast fitness was determined as 0.597.

Consider U32C C60G A65C, for which the yeast fitness amounted to 0.501.

As to U32A A42C, the yeast fitness is 0.817.

With C31U C34U G38A G44C, the yeast fitness is at most 0.5.

Consider U32G A36U, for which the yeast fitness came to 0.697.

Regarding C31U C46A A57C A65U, the yeast fitness is at most 0.5.

Consider C31U G41C A43C C60G, for which the yeast fitness was at most 0.5.

For the variant C31U U32C U54G C55U C61U, the yeast fitness is at most 0.5.

On to C31U G39C, for which the yeast fitness was 0.901.

As for C33G A36C C49A C60G A70U, the yeast fitness was at most 0.5.

Turning to U32C A40U C55G A70C, the yeast fitness was at most 0.5.

On to U32A A42C C61G C66G, for which the yeast fitness worked out at 0.554.

With U32C A42C C46U, the yeast fitness came to 0.63.

For the variant U32C G38C G68C A69C, the yeast fitness stood at 0.589.

With C31U G41U, the yeast fitness worked out at 1.03.

For C31U G48A A69C, the yeast fitness is 0.772.

In the case of C31U G52A G68C, the yeast fitness was at most 0.5.

As for U32C C34U U53A G68C, the yeast fitness came out at 0.537.

Consider C31U C46U G51A, for which the yeast fitness was found to be 0.968.

C33A C60G: the yeast fitness amounted to 0.613.

As for U32A A36U G44C A45G, the yeast fitness came to 0.516.

Take U32A A70C: the yeast fitness came out at 0.741.

For U32A A36U C62U, the yeast fitness was at most 0.5.

Consider C33G C34G C62U, for which the yeast fitness is at most 0.5.

Consider C31U G44A, for which the yeast fitness worked out at 1.02.

For U32C A65U G67A, the yeast fitness amounted to 0.646.

For U32A G68C, the yeast fitness stood at 0.721.

As for C33G C34U U53C, the yeast fitness is 0.577.

For U32C G58C, the yeast fitness is 0.884.

For U32C A36C, the yeast fitness was 0.756.

Turning to C33G A45C C61G, the yeast fitness was determined as 0.567.

Take U32G A57C C62G C66G: the yeast fitness was found to be 0.567.

With C33A A36C G51A, the yeast fitness stood at 0.721.

As to U32A C61A A65U, the yeast fitness was at most 0.5.

C31U G41U G63A: the yeast fitness was 0.721.

Consider C33G A70U, for which the yeast fitness is 0.714.

In the case of U32G G39C A57U U59A A69C, the yeast fitness was at most 0.5.

As to U32A A37G G48A U59C, the yeast fitness was found to be 0.541.

As to C31U A70C, the yeast fitness was found to be 1.05.

With U32G G63C, the yeast fitness turned out to be 0.571.

On to C33G A40G G51C C61U, for which the yeast fitness is at most 0.5.

For the variant C31U C33U A42C C49U A65C, the yeast fitness was at most 0.5.

Regarding U32A U64G, the yeast fitness worked out at 0.751.

For U32C A45U C66A, the yeast fitness was at most 0.5.

In the case of U32C G56A, the yeast fitness came out at 1.07.

For the variant U32A U54C, the yeast fitness came out at 0.629.

As to C33A U47A, the yeast fitness turned out to be 0.777.

C31U G44C U64C: the yeast fitness is 0.559.

As to U32C C46G C62U, the yeast fitness worked out at 0.733.

In the case of U32C C46U, the yeast fitness was 0.862.

Consider C33A G39C G41C G44C, for which the yeast fitness turned out to be 0.549.

As to U32C G38C A69U, the yeast fitness stood at 0.531.

U32C G48C G56A: the yeast fitness was at most 0.5.

In the case of C33A C62U G67A, the yeast fitness is at most 0.5.

Regarding C31U U59A, the yeast fitness worked out at 0.771.

U32C U35C A37U G52A C66A: the yeast fitness amounted to 0.719.

Regarding C33A, the yeast fitness was found to be 0.795.

Consider C33G, for which the yeast fitness came out at 0.743.

Regarding C33G C34G C46U, the yeast fitness stood at 0.547.

Consider C31U C34A, for which the yeast fitness is 0.863.

With C33A A37U C55U A57C G58C, the yeast fitness is at most 0.5.

U32C C46U G50A G56C C62A C66U: the yeast fitness is at most 0.5.

Turning to C33A A37U C62A, the yeast fitness is 0.503.

For the variant U32A A65C, the yeast fitness turned out to be 0.887.

For the variant C33G A57U A70U, the yeast fitness is at most 0.5.

Take U32G G38A C61G A70G: the yeast fitness was at most 0.5.

As to U32A A36U A70G, the yeast fitness is at most 0.5.

As for C31U U32C, the yeast fitness is 0.812.

U32C A40G G41A: the yeast fitness was at most 0.5.

Turning to C33G A57G C61G A65G C66U, the yeast fitness is at most 0.5.

As for C31U U32G C33G G58C, the yeast fitness was at most 0.5.

As for C31U C55G C62U, the yeast fitness is at most 0.5.

C33A A65G A69C: the yeast fitness is at most 0.5.

With C33A A40U, the yeast fitness was found to be 0.741.

On to U32C G39C, for which the yeast fitness is 0.765.

In the case of C31U U53G, the yeast fitness turned out to be 0.644.

On to U32G A36U U59C, for which the yeast fitness was at most 0.5.

With C31U C46G G50A C61U, the yeast fitness turned out to be 0.649.

For C33G A45C G50C, the yeast fitness is at most 0.5.

For the variant U32C A42U G48C, the yeast fitness was determined as 0.567.

Regarding U32G U54A G67C, the yeast fitness is at most 0.5.

As to C31U G41U G56A, the yeast fitness turned out to be 0.686.

C31U C62U G63A: the yeast fitness came out at 0.617.

On to U32G G48A A70U, for which the yeast fitness is 0.553.

As to U32G C33A U47A, the yeast fitness is at most 0.5.

In the case of C31U U47G A65U, the yeast fitness is at most 0.5.

For the variant U32C G68U, the yeast fitness was 0.877.

As to U32C G68A, the yeast fitness worked out at 0.921.

Consider C31U C46A A57U C60U, for which the yeast fitness is at most 0.5.

Turning to C31U U54A C62G G68C, the yeast fitness is at most 0.5.

For the variant C33G A37G C49U C60U, the yeast fitness was found to be 0.551.

For the variant U32C G48A U53G, the yeast fitness was at most 0.5.

For the variant C31U C61G C66G, the yeast fitness is at most 0.5.

U32A C49G C55U A69C: the yeast fitness came to 0.546.

As to C33A G68C, the yeast fitness amounted to 0.744.

In the case of C31U U53A G68A, the yeast fitness was 0.515.

Regarding U32C C61G A69C, the yeast fitness is at most 0.5.

For the variant C31U G51A, the yeast fitness came to 0.892.

Turning to U32A G67A, the yeast fitness amounted to 0.766.

Regarding U32C C34G A65U A70G, the yeast fitness is at most 0.5.

For the variant C31U G48C U59A G67C A69C, the yeast fitness was at most 0.5.

Take U32G C49U G56A: the yeast fitness was found to be 0.744.

Regarding U32A G39A U54A, the yeast fitness is at most 0.5.

In the case of C31U C55U A70U, the yeast fitness is 0.567.

C33A A43U C49A: the yeast fitness is 0.591.

As to C33G C49G C55U, the yeast fitness is at most 0.5.

Turning to C33A A37C C61U C62A, the yeast fitness stood at 0.635.

In the case of U32A C49U G68A, the yeast fitness was at most 0.5.

C33A C34A G56A: the yeast fitness was at most 0.5.

Take U32A A57U: the yeast fitness was 0.558.

Take C33G A43C G68A: the yeast fitness is at most 0.5.

U32C A43G C66U: the yeast fitness is 0.758.

In the case of C31U C60U G67A A69U, the yeast fitness was at most 0.5.

As to C31U G52A, the yeast fitness turned out to be 0.871.

Consider C33G A45C U54C, for which the yeast fitness was at most 0.5.

As to U32G U35A A36G C66U, the yeast fitness is at most 0.5.

C33G A45U C55U: the yeast fitness was at most 0.5.

U32G C34A G38A A70G: the yeast fitness is at most 0.5.

As to U32G U47A U64A A65C G67A, the yeast fitness was 0.6.

With C31U U53C C62U, the yeast fitness is at most 0.5.

In the case of C33G A65U, the yeast fitness was found to be 0.728.

Consider C33A G39A A40U C55U C62U, for which the yeast fitness is at most 0.5.

For the variant C33A U54A, the yeast fitness was at most 0.5.

As for U32G C33G A70U, the yeast fitness was found to be 0.543.

Take U32A C55A C61U: the yeast fitness was determined as 0.536.

Take C31U G51A G56C G67C: the yeast fitness came out at 0.526.

Take U32A G58C A69U: the yeast fitness came to 0.56.

Turning to U32G G58A, the yeast fitness worked out at 0.609.

In the case of U32C A37C G38A G63A, the yeast fitness turned out to be 0.533.

With C33A G38C A43G, the yeast fitness is at most 0.5.

With C33A A36U, the yeast fitness stood at 0.615.

As for U32C C33U, the yeast fitness was 0.659.

On to U32C C33G G67C, for which the yeast fitness is at most 0.5.

As to C31U C60A G67A, the yeast fitness is at most 0.5.

Consider U32G G41C C46U, for which the yeast fitness was 0.647.

For the variant C33A U35C C46U C49U G52C C61U C66U, the yeast fitness is at most 0.5.

Regarding U32C G48A A57C, the yeast fitness was at most 0.5.

For the variant U32G U35A A36G A57U, the yeast fitness is at most 0.5.
